Test results from ChEMBL document CHEMBL3997769, “Discovery and preclinical evaluation of 7-benzyl-N-(substituted)-pyrrolo[3,2-d]pyrimidin-4-amines as single agents with microtubule targeting effects along with triple-acting angiokinase inhibition as antitumor agents” (Bioorg Med Chem, 2017).
One block for each compound: values may come before it. Calls of active or inactive are those of the source. The calls are words filed in the database; no cut-off is given here.

Legend:
HeLa = experiment: Growth inhibition of human HeLa cells measured after 96 hrs by sulforhodamine B assay; type: functional, cell-based
Method in brief: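 Exposed 96 h to varying compound concentrations in 0.5% DMSO. Cell protein measured by sulforhodamine B; IC50 = concentration halving the increase in cell protein versus untreated cultures.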

4T1 [1] = experiment: Antitumor activity against luciferase/GFP-tagged mouse 4T1 cells implanted in Balb/CJ mouse assessed as reduction in primary tumor growth at 1 mg/kg, ip administered once in a week; type: functional, organism-based
Mus musculus = experiment: Toxicity in Balb/cJ mouse implanted with luciferase/GFP-tagged mouse 4T1 cells assessed as body weight gain at 1 mg/kg, ip administered once weekly measured at day 40 post dose; type: organism-based; settings: in vivo
4T1 [2] = experiment: Antitumor activity against luciferase/GFP-tagged mouse 4T1 cells implanted in Balb/cJ mouse assessed as reduction in lung metastasis at 1 mg/kg, ip administered once weekly by fluorescence microscopic method; type: functional, organism-based
Method in brief: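 Orthotopic 4T1-Luc2-GFP allograft in the mammary fat pad of female BALB/cJ mice; IP treatment in 5% Pharmasolve/5% Solutol HS in saline began one week after implantation. At study end, lungs were excised from mice euthanized under isoflurane and imaged with a GFP-filter fluorescence dissecting microscope; GFP-positive metastases per lung counted. n = 9-10.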

[3] = Toxicity in Balb/cJ mouse assessed as body weight loss administered once weekly measured every 2 days during compound dosing; settings: in vivo
Method in brief: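 Female BALB/cJ mice, 8 weeks old, carrying orthotopic 4T1-Luc2-GFP allografts (7,500 cells in mammary fat pad #4). IP dosing at 1 mg/kg once weekly began one week after implantation, in 5% Pharmasolve/5% Solutol HS in normal saline. Body weight was reported as percent change at day 40 from starting weight, vs untreated controls, n = 9–10, by one-way ANOVA.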

[4] = Inhibition of bovine brain tubulin assembly preincubated for 15 mins followed by GTP addition measured for 20 mins by spectrophotometric method; parameters: species or system Bos taurus
A-431 = experiment: Cytotoxicity against human A431 cells; type: functional, cell-based
Chorioallantoic membrane = experiment: Antiangiogenic activity in Leghorn chicken egg chorioallantoic membrane assessed as inhibition of human VEGF-165/bFGF-induced blood vessels formation measured after 40 hrs by microscopic method; type: functional, tissue-based; settings: Gallus gallus

- IC50 (HeLa): 0.06 µM
Compound: COc1ccc2c(c1)CCCN2c1nc(C)nc2c(Cc3ccccc3)cn(C)c12

Compound: COc1cccc2c1C(=O)c1c(O)c3c(c(O)c1C2=O)C[C@@](O)(C(=O)CO)C[C@@H]3O[C@H]1C[C@H](N)[C@H](O)[C@H](C)O1 [DOXORUBICIN]
- Activity (4T1 [1]): inactive
- Activity (Mus musculus): Toxic
- Activity (4T1 [2]): Active
- MTD at 48 h [3]: 1 mg/kg

- IC50 [4]: > 20 µM
Compound: COc1ccc(Nc2nc(C)nc3c(Cc4ccccc4)cn(C)c23)cc1
- IC50 (A-431): 2.3 µM
- IC50 (Chorioallantoic membrane): 8.7 µM

- IC50 [4]: > 20 µM
Compound: COc1ccc2c(c1)CCN2c1nc(C)nc2c(Cc3ccccc3)c[nH]c12
